Measured values from ChEMBL document CHEMBL1129630, “Synthesis and structure-activity relationships of retinoid X receptor selective diaryl sulfide analogs of retinoic acid” (J Med Chem, 1996).

Key:
[1] = biological target: T1, Retinoic acid receptor beta (Homo sapiens, UniProt P10826); assay: Transcriptional activation of Retinoic acid receptor RAR beta;NA=not active; design: species or system Cercopithecidae
T1 sequence (P10826 whole entry): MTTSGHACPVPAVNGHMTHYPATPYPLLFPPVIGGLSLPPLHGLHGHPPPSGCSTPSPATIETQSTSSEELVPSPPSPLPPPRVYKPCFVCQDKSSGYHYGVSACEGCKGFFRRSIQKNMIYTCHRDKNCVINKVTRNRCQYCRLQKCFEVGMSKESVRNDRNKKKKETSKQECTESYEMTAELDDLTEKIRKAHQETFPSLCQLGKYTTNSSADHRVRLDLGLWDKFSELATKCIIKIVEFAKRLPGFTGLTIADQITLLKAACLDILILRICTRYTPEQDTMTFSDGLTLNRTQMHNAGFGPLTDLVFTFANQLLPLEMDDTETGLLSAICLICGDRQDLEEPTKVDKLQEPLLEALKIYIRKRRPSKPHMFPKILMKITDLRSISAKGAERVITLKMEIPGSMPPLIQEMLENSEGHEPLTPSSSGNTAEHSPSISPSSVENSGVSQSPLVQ
Summary of the method: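 CV-1 cells transiently cotransfected with the receptor construct and a reporter gene, with induced transcription measured. Activity is normalized to all-trans RA. EC50 is the concentration giving 50% of maximal observed response, from a single experiment in triplicate.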

[2] = biological target: T2, Retinoic acid receptor RXR-beta (Mus musculus, UniProt P28704); assay: Dissociation constant for binding to Retinoid X receptor beta
T2 sequence (P28704 whole entry): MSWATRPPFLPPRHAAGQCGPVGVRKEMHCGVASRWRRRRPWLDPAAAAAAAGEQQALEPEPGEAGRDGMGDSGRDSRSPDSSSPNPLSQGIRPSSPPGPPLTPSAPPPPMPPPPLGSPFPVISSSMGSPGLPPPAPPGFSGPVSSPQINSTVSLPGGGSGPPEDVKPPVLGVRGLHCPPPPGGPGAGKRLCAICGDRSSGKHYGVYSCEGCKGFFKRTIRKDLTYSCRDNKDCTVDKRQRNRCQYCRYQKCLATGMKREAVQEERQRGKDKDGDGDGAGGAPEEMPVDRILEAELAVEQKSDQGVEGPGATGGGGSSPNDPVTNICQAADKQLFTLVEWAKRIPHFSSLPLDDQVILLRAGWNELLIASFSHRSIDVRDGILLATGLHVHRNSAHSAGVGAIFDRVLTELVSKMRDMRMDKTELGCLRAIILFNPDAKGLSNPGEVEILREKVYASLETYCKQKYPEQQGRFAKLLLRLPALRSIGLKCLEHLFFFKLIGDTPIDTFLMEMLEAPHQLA
Summary of the method: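 Competitive binding assay measuring displacement at the RXRβ receptor subtype.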

[3] = biological target: T3, Retinoic acid receptor RXR-beta (Homo sapiens, UniProt P28702); assay: Transcriptional activation of Retinoid X receptor RXR beta; design: species or system Cercopithecidae
T3 sequence (P28702 whole entry): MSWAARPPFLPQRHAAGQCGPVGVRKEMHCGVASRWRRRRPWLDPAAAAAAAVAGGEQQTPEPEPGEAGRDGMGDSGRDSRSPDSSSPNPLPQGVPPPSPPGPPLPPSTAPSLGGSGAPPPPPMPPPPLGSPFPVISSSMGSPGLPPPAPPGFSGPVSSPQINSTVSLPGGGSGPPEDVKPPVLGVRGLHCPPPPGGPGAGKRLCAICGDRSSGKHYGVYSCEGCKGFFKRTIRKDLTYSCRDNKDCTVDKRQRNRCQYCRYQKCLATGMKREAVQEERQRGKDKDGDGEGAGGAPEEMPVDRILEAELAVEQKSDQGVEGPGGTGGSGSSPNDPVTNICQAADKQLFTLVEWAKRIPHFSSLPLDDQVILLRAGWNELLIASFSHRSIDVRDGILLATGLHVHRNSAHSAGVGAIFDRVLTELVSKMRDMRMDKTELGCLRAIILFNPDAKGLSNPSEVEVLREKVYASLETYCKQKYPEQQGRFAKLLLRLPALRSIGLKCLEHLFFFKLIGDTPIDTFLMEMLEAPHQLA
Summary of the method: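 CV-1 cells transiently cotransfected with the receptor construct and a reporter gene, with induced transcription measured. Activity is normalized to all-trans RA.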

[4] = biological target: T4, Retinoic acid receptor beta (Mus musculus, UniProt P22605); assay: Dissociation constant for binding to Retinoic acid receptor beta
T4 sequence (P22605 whole entry): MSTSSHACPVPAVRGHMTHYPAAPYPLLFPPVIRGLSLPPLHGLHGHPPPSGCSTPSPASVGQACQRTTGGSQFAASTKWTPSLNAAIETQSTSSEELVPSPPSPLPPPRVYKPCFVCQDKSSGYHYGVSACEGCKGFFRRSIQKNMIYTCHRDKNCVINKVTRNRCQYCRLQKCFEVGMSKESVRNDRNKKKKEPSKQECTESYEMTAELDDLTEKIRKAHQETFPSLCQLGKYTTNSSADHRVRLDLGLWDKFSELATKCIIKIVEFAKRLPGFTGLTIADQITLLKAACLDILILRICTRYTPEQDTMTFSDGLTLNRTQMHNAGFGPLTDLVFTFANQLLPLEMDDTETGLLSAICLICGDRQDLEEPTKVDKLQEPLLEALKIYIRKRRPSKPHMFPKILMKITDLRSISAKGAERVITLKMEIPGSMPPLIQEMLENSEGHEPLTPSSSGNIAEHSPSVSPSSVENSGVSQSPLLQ
Summary of the method: (§1)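 Competitive binding assays against each receptor subtype, with Kd values taken from competition.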

[5] = biological target: T5, Retinoic acid receptor gamma (Mus musculus, UniProt P18911); assay: Dissociation constant for binding to Retinoic acid receptor gamma; summary of the method: as §1
T5 sequence (P18911 whole entry): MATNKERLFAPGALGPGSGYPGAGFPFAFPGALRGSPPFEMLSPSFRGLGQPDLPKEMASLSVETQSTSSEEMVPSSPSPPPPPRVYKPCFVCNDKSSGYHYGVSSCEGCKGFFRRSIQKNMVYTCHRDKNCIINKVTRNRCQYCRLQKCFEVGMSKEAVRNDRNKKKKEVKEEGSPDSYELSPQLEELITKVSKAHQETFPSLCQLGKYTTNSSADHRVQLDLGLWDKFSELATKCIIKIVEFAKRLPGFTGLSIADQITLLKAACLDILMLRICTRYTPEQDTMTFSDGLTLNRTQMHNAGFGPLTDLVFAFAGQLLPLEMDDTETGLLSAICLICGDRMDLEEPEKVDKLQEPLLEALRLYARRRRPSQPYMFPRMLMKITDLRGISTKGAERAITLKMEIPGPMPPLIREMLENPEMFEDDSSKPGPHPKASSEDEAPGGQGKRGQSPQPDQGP

Compound	EC50 [1]	Kd [2] [µM]	EC50 [3] [µM]	Kd [4] [µM]	Kd [5] [µM]
Cc1cc2c(cc1Sc1ccc(C(=O)O)cn1)C(C)(C)CCC2(C)C	Not Active	0.087	–	–	–
Cc1cc2c(cc1Sc1ncc(C(=O)O)s1)C(C)(C)CCC2(C)C	Not Active	1	1.3	1	1
Cc1cc2c(cc1S(=O)(=O)c1ccc(C(=O)O)cc1)C(C)(C)CCC2(C)C	Not Active	–	–	> 10	10
Cc1cc2c(cc1Sc1ccc(C(=O)O)cc1)C(C)(C)CCC2(C)C	Not Active	–	0.3	> 10	10
CC1(C)CCC(C)(C)c2cc(Sc3ccc(C(=O)O)cc3)ccc21	–	3.09	–	4.24	> 10
Cc1cc2c(cc1[S+]([O-])c1ccc(C(=O)O)cc1)C(C)(C)CCC2(C)C (configuration not stated)	Not Active	> 10	3	> 10	10
